Reference: ChEMBL document CHEMBL1123988, “Studies on antifungal agents. 23. Novel substituted 3,5-diphenyl-3-(1H-imidazol-1-ylmethyl)- 2-alkylisoxazolidine derivatives” (1988)
In brackets after ≈: the same amount, converted by molar mass.

Experiments:
Aspergillus fumigatus = experiment: In vitro antifungal activity against Aspergillus fumigatus ATCC 28212; type: functional
Procedure, shortened: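 Agar-well MIC with Antibiotic Medium 3 + 2% agar containing compound at 70 to 0.2 µg/mL, using four- or six-point dilutions. Mold was grown about 1 week on Potato Flake Agar at 26 °C, swabbed into sterile water, counted by hemacytometer and adjusted to 1 × 10^4 cells/mL. MIC was the lowest dilution without visible growth.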

Candida albicans [1] = experiment: In vitro antifungal activity against Candida albicans ATCC 10259; type: functional
Procedure, shortened: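 Yeast was cultured overnight on Potato Flake Agar at 26 °C, swabbed into sterile water, counted by hemacytometer and diluted to 1 × 10^4 cells/mL. Wells (24-well) contained Antibiotic Medium 3 + 2% agar with compound at 70 to 0.2 µg/mL, in four- or six-point series. Each well got 0.05 mL and was held at 26 °C until control growth was visible. MIC was the lowest concentration with no visible growth.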

Trichophyton rubrum = experiment: In vitro antifungal activity against Trichophyton rubrum ATCC 18762; type: functional
Procedure, shortened: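 Dermatophyte was grown about 2 weeks on Potato Flake Agar at 26 °C, washed off the plate with sterile water and diluted to 1 × 10^4 cells/mL by hemacytometer count. Agar wells (Antibiotic Medium 3 + 2% agar, compound 70 to 0.2 µg/mL, four- or six-point) were inoculated with 0.05 mL and incubated at 26 °C until controls grew. MIC was the lowest dilution showing no visible growth.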

Microsporum audouinii = experiment: In vitro antifungal activity against Microsporum audouinii ATCC 9079; type: functional
Procedure, shortened: (§1)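 Solid agar MIC in 24-well plates. Compound was diluted 10-fold into Antibiotic Medium 3 + 2% agar at 70 to 0.2 µg/mL, using four- or six-point schemes, with a ketoconazole control. The organism was grown on Potato Flake Agar at 26 °C, counted by hemacytometer and diluted to 1 × 10^4 cells/mL. Wells received 0.05 mL and were incubated at 26 °C until control growth appeared. MIC was the lowest dilution with no visible growth.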

Microsporum canis = experiment: In vitro antifungal activity against Microsporum canis ATCC 44459; type: functional; procedure, shortened: as §1
Trichophyton tonsurans [2] = experiment: (§2) In vitro antifungal activity against Trichophyton tonsurans ATCC 9085; type: functional; procedure, shortened: as §1
[3] = system: Trichophyton schoenleinii; experiment: In vitro antifungal activity against Trichophyton schoenleinii ATCC 22775; type: functional; procedure, shortened: as §1
Trichophyton benhamiae = experiment: (§3) In vitro antifungal activity against Trichophyton mentagrophytes ATCC 9533; type: functional, Arthroderma benhamiae; procedure, shortened: as §1
Epidermophyton floccosum = experiment: In vitro antifungal activity against Epidermophyton floccosum ATCC E-18397; type: functional; procedure, shortened: as §1
Candida albicans [4] = experiment: In vitro antifungal activity against Candida stellatoidea ATCC 36232; type: functional; procedure, shortened: as §1
Candida albicans [5] = experiment: Antifungal activity in rat vaginal candidasis, 1 day postinfection with Candida. albicans SOB FM-391; type: functional
Procedure, shortened: (§4)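 Ovariectomized female Sprague–Dawley rats (170–230 g), eight per group, kept in pseudoestrus with weekly sc estradiol valerate (0.5 mg). Intravaginal challenge on day 4 with 1 × 10^7 organisms in 0.1 mL RPMI+. Oral dosing at 20 mg/kg in 1% (carboxymethyl)cellulose, twice daily for 7 days from 24 h post-infection. Vaginal swabs in PBS were serially diluted and plated on SDA for 48 h at 24–26 °C. Read-out is log10 organisms/mL lavage fluid.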

Trichophyton tonsurans [6] = experiment: as §2; type: functional; remark: listed apart in the source
Procedure, shortened: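 Solid agar MIC in 24-well plates. Compound was diluted 10-fold into Antibiotic Medium 3 + 2% agar, using either a […] or a 70/20/7/2/0.7/0.2 µg/mL scheme. Cells counted by hemacytometer were diluted to 1 × 10^4 cells/mL, and 0.05 mL was inoculated. Plates were incubated at 26 °C until compound-free controls grew. MIC is the lowest dilution with no visible growth.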

Candida albicans [7] = experiment: Antifungal activity in rat vaginal candidasis, 2 day postinfection with Candida. albicans SOB FM-391; type: functional; procedure, shortened: as §4
Candida albicans [8] = experiment: Antifungal activity in rat vaginal candidasis, 3 day postinfection with Candida. albicans SOB FM-391; type: functional; procedure, shortened: as §4
Candida albicans [9] = experiment: Antifungal activity in rat vaginal candidasis, 8 day postinfection with Candida. albicans SOB FM-391; type: functional; procedure, shortened: as §4
Candida albicans [10] = experiment: Antifungal activity in rat vaginal candidasis, 4 day postinfection with Candida. albicans SOB FM-391; type: functional; procedure, shortened: as §4
Candida albicans [11] = experiment: Antifungal activity in rat vaginal candidasis, 7 day postinfection with Candida. albicans SOB FM-391; type: functional; procedure, shortened: as §4
[12] = as §3; type: functional, Arthroderma benhamiae; conditions: Trichophyton benhamiae; procedure, shortened: as §1
[13] = system: Trichophyton schoenleinii; experiment: In vitro antifungal activity against Trichophyton schoenleinii ATCC 22775
Trichophyton tonsurans [14] = experiment: In vitro antifungal activity against Trichophyton tonsurans ATCC 9085

| SMILES | MIC (Aspergillus fumigatus) [µg/mL] | MIC (Candida albicans [1]) [µg/mL] | MIC (Trichophyton rubrum) [µg/mL] | MIC (Microsporum audouinii) [µg/mL] | MIC (Microsporum canis) [µg/mL] | MIC (Trichophyton tonsurans [2]) [µg/mL] | MIC [3] [µg/mL] | MIC (Trichophyton benhamiae) [µg/mL] | MIC (Epidermophyton floccosum) [µg/mL] | MIC (Candida albicans [4]) [µg/mL] | MIC [12] [µg/mL] | MIC [13] [µg/mL] | MIC (Trichophyton tonsurans [14]) [µg/mL] | Log (Candida albicans [5]) | MIC (Trichophyton tonsurans [6]) [µg/mL] | Log (Candida albicans [7]) | Log (Candida albicans [8]) | Log (Candida albicans [9]) | Log (Candida albicans [10]) | Log (Candida albicans [11]) |
| --- | --- | --- | --- | --- | --- | --- | --- | --- | --- | --- | --- | --- | --- | --- | --- | --- | --- | --- | --- | --- |
| Fc1ccc([C@]2(Cn3ccnc3)C[C@@H](c3ccccc3)ON2Cc2ccccc2)cc1 | > 70 | 20 (≈ 48.4 µM) | 0.7 (≈ 1.69 µM) |  |  |  |  |  |  |  |  |  |  |  |  |  |  |  |  |  |
| COc1ccc([C@@H]2C[C@@](Cn3ccnc3)(c3ccc(OC)cc3)N(C)O2)cc1 | > 70 | 70 (≈ 184 µM) | 20 (≈ 52.7 µM) | 70 (≈ 184 µM) | 20 (≈ 52.7 µM) | 20 (≈ 52.7 µM) | 70 (≈ 184 µM) | 20 (≈ 52.7 µM) | 7 (≈ 18.4 µM) | 20 (≈ 52.7 µM) |  |  |  |  |  |  |  |  |  |  |
| CC(=O)N1CCN(c2ccc(OCC3COC(Cn4ccnc4)(c4ccc(Cl)cc4Cl)O3)cc2)CC1 (stereo not drawn) [KETOCONAZOLE] | 7 (≈ 13.2 µM) | 20 (≈ 37.6 µM) | 0.7 (≈ 1.32 µM) | 7 (≈ 13.2 µM) | 2 (≈ 3.76 µM) |  | 0.7 (≈ 1.32 µM) | 2 (≈ 3.76 µM) | < 0.2 | 20 (≈ 37.6 µM) |  |  |  | 5 | < 0.2 | 1.5 | 0.3 | 0 | 0 | 0 |
| CN1O[C@H](c2c(Cl)cccc2Cl)C[C@@]1(Cn1ccnc1)c1ccc(Cl)cc1 | 2 (≈ 4.73 µM) | 7 (≈ 16.6 µM) | 0.7 (≈ 1.66 µM) | 20 (≈ 47.3 µM) | 2 (≈ 4.73 µM) | 0.7 (≈ 1.66 µM) | 7 (≈ 16.6 µM) | 7 (≈ 16.6 µM) | 0.7 (≈ 1.66 µM) | 7 (≈ 16.6 µM) |  |  |  |  |  |  |  |  |  |  |
| Cc1ccc([C@H]2C[C@@](Cn3ccnc3)(c3ccc(Cl)cc3)N(C)O2)cc1 | 70 (≈ 190 µM) | 20 (≈ 54.4 µM) | 2 (≈ 5.44 µM) | 20 (≈ 54.4 µM) | 7 (≈ 19 µM) |  | 2 (≈ 5.44 µM) |  | 2 (≈ 5.44 µM) | 0.7 (≈ 1.9 µM) | 2 (≈ 5.44 µM) |  |  |  | 2 (≈ 5.44 µM) |  |  |  |  |  |
| CN1O[C@H](c2ccccc2)C[C@@]1(Cn1ccnc1)c1ccc(Cl)cc1 | 70 (≈ 198 µM) | 20 (≈ 56.5 µM) | 0.7 (≈ 1.98 µM) | 7 (≈ 19.8 µM) | 2 (≈ 5.65 µM) |  |  | < 0.2 | 0.7 (≈ 1.98 µM) | 7 (≈ 19.8 µM) |  | 2 (≈ 5.65 µM) | 0.7 (≈ 1.98 µM) |  |  |  |  |  |  |  |
| CN1O[C@@H](c2c(Cl)cccc2Cl)C[C@@]1(Cn1ccnc1)c1ccc(Cl)cc1 | 7 (≈ 16.6 µM) | 7 (≈ 16.6 µM) | 0.7 (≈ 1.66 µM) | 20 (≈ 47.3 µM) | 2 (≈ 4.73 µM) | 0.7 (≈ 1.66 µM) | 7 (≈ 16.6 µM) | 7 (≈ 16.6 µM) | 0.7 (≈ 1.66 µM) | 7 (≈ 16.6 µM) |  |  |  |  |  |  |  |  |  |  |

Further compounds by falling MIC (Aspergillus fumigatus), results first:

| MIC (Aspergillus fumigatus) [µg/mL] | MIC (Candida albicans [1]) [µg/mL] | MIC (Trichophyton rubrum) [µg/mL] | MIC (Microsporum audouinii) [µg/mL] | MIC (Microsporum canis) [µg/mL] | MIC (Trichophyton tonsurans [2]) [µg/mL] | MIC [3] [µg/mL] | MIC (Trichophyton benhamiae) [µg/mL] | MIC (Epidermophyton floccosum) [µg/mL] | MIC (Candida albicans [4]) [µg/mL] | MIC [12] [µg/mL] | MIC [13] [µg/mL] | MIC (Trichophyton tonsurans [14]) [µg/mL] | SMILES | Log (Candida albicans [5]) | MIC (Trichophyton tonsurans [6]) [µg/mL] | Log (Candida albicans [7]) | Log (Candida albicans [8]) | Log (Candida albicans [9]) | Log (Candida albicans [10]) | Log (Candida albicans [11]) |
| --- | --- | --- | --- | --- | --- | --- | --- | --- | --- | --- | --- | --- | --- | --- | --- | --- | --- | --- | --- | --- |
| 70 (≈ 219 µM) | 70 (≈ 219 µM) | 2 (≈ 6.26 µM) | 20 (≈ 62.6 µM) | 7 (≈ 21.9 µM) | 0.7 (≈ 2.19 µM) | 7 (≈ 21.9 µM) | 0.7 (≈ 2.19 µM) | 7 (≈ 21.9 µM) | 7 (≈ 21.9 µM) |  |  |  | CN1O[C@H](c2ccccc2)C[C@@]1(Cn1ccnc1)c1ccccc1 |  |  |  |  |  |  |  |
| 70 (≈ 190 µM) | 7 (≈ 19 µM) | 2 (≈ 5.44 µM) | 7 (≈ 19 µM) | 7 (≈ 19 µM) | 0.7 (≈ 1.9 µM) | 2 (≈ 5.44 µM) | 0.7 (≈ 1.9 µM) | 0.7 (≈ 1.9 µM) | 0.7 (≈ 1.9 µM) |  |  |  | Cc1ccc([C@@H]2C[C@@](Cn3ccnc3)(c3ccc(Cl)cc3)N(C)O2)cc1 |  |  |  |  |  |  |  |
| 20 (≈ 59.3 µM) | 70 (≈ 207 µM) | 2 (≈ 5.93 µM) |  |  |  |  |  |  |  |  |  |  | CN1O[C@H](c2ccccc2)C[C@@]1(Cn1ccnc1)c1ccc(F)cc1 |  |  |  |  |  |  |  |
| 7 (≈ 18 µM) | 7 (≈ 18 µM) | 0.7 (≈ 1.8 µM) | 2 (≈ 5.15 µM) | 2 (≈ 5.15 µM) | < 0.2 | 0.7 (≈ 1.8 µM) | < 0.2 | < 0.2 | 0.7 (≈ 1.8 µM) |  |  |  | CN1O[C@H](c2ccccc2Cl)C[C@@]1(Cn1ccnc1)c1ccc(Cl)cc1 |  |  |  |  |  |  |  |
| 7 (≈ 18 µM) | 7 (≈ 18 µM) | 0.7 (≈ 1.8 µM) | 2 (≈ 5.15 µM) | 2 (≈ 5.15 µM) | < 0.2 | 0.7 (≈ 1.8 µM) | < 0.2 | < 0.2 | 2 (≈ 5.15 µM) |  |  |  | CN1O[C@H](c2ccc(Cl)cc2)C[C@@]1(Cn1ccnc1)c1ccc(Cl)cc1 | 4.7 |  | 4 | 3.6 | 1.8 | 3.4 | 3.3 |
